Laboratory results reported in ChEMBL document CHEMBL1671628, “Cell density and cell aging as factors modulating antifungal resistance of Candida albicans biofilms” (2008).
≈ marks a conversion by molar mass, not a printed value.

Tests used:
[1] = tested on: Candida albicans; test: Antifungal activity against 10^7 cells/ml Candida albicans ATCC 90028 planktonic cells by XTT reduction assay; assay type: functional
How it was run: (§1)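 High-density planktonic suspensions (10^7 or 10^8 cells/ml) added to serially double-diluted drugs as in the NCCLS setup, run in parallel in RPMI 1640 + 2% glucose and YNB + 100 mM glucose. Viability read by XTT (1 mg/ml) with menadione (0.4 mM stock, 5:1), 3 h dark at 37°C, A490 minus blank wells. MIC50 = lowest concentration giving 50% reduction versus drug-free control.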

[2] = tested on: Candida albicans; test: Antifungal activity against 10^7 cells/ml wild-type Candida albicans BF-1 planktonic cells by XTT reduction assay; assay type: functional; how it was run: as §1
[3] = tested on: Candida albicans; test: Antifungal activity against 10^8 cells/ml Candida albicans ATCC 90028 planktonic cells by XTT reduction assay; assay type: functional; how it was run: as §1
[4] = tested on: Candida albicans; test: Antifungal activity against 10^8 cells/ml wild-type Candida albicans BF-1 planktonic cells by XTT reduction assay; assay type: functional
How it was run: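 Planktonic suspensions at 1 × 10^8 cells/ml added to twofold serial drug dilutions in 96-well plates (NCCLS format). Run in parallel in RPMI 1640 + 2% glucose and YNB + 100 mM glucose. Readout by XTT reduction: XTT–menadione in PBS, 3 h at 37°C in the dark, A490 minus blank. MIC50 is 50% reduction vs drug-free control.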

[5] = tested on: Candida albicans; test: Antifungal activity against 24 hrs cultures of 10^7 cells/ml Candida albicans ATCC 90028 biofilms by XTT reduction assay; assay type: functional
How it was run: (§2)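 Washed late-exponential cells at 1 × 10^7 cells/ml in YNB + 100 mM glucose were adhered 1.5 h at 37°C with shaking at 75 rpm, washed, then grown 24 or 48 h at 37°C, 75 rpm. Biofilms were washed and exposed 24 or 48 h at 37°C to twofold dilutions in RPMI + 2% glucose. Read by XTT at A490. MIC50 is 50% reduction vs drug-free control. Three experiments, four replicates.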

[6] = tested on: Candida albicans; test: Antifungal activity against 24 hrs cultures of 10^7 cells/ml wild-type Candida albicans BF-1 biofilms by XTT reduction assay; assay type: functional; how it was run: as §2
[7] = tested on: Candida albicans; test: Antifungal activity against 10^3 cells/ml Candida albicans SC5314 by NCCLS method; assay type: functional
How it was run: (§3)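 Planktonic broth microdilution per NCCLS (CLSI): inoculum from 24-h SDA cultures adjusted to 0.5 McFarland at 520 nm, diluted in RPMI 1640 to about 0.5 × 10^3 to 2.5 × 10^3 cells/ml. Cells exposed to twofold drug dilutions, incubated 35°C for 48 h, then MIC read. Three separate occasions.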

[8] = tested on: Candida albicans; test: Antifungal activity against 10^8 cells/ml Candida albicans SC5314 planktonic cells by XTT reduction assay; assay type: functional; how it was run: as §1
[9] = tested on: Candida albicans; test: Antifungal activity against 24 hrs cultures of 10^7 cells/ml Candida albicans SC5314 biofilms by XTT reduction assay; assay type: functional; conditions: SC5314, 24 h; how it was run: as §2
[10] = tested on: Candida albicans; test: Antifungal activity against 24 hrs cultures of 10^7 cells/ml Candida albicans ATCC 90028 planktonic cells by XTT reduction method; assay type: functional
How it was run: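 Standard 1 × 10^7 cells/ml suspension in YNB + 100 mM glucose propagated planktonically 24 h alongside age-matched biofilms, then exposed to twofold drug dilutions. Metabolic activity read by XTT–menadione reduction, 3 h dark, 37°C, A490 background-subtracted. MIC50 is the 50% reduction point versus drug-free control.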

[11] = tested on: Candida albicans; test: Antifungal activity against 24 hrs cultures of 10^7 cells/ml Candida albicans BF-1 planktonic cells by XTT reduction method; assay type: functional
How it was run: (§4)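 Age-matched planktonic cultures were grown from the same 1 × 10^7 cells/ml YNB + 100 mM glucose suspension under the biofilm conditions for 24 or 48 h. They were tested against twofold drug dilutions by XTT reduction (3 h at 37°C in the dark, A490 minus blank). MIC50 is 50% reduction vs drug-free control.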

[12] = tested on: Candida albicans; test: Antifungal activity against 48 hrs cultures of 10^7 cells/ml Candida albicans ATCC 90028 planktonic cells by XTT reduction method; assay type: functional; how it was run: as §4
[13] = tested on: Candida albicans; test: Antifungal activity against 48 hrs cultures of 10^7 cells/ml Candida albicans BF-1 planktonic cells by XTT reduction method; assay type: functional; how it was run: as §4
[14] = tested on: Candida albicans; test: Antifungal activity against 24 hrs cultures of 10^7 cells/ml Candida albicans ATCC 90028 biofilms by XTT reduction method; assay type: functional; how it was run: as §2
[15] = tested on: Candida albicans; test: Antifungal activity against 24 hrs cultures of 10^7 cells/ml Candida albicans BF-1 biofilms by XTT reduction method; assay type: functional; how it was run: as §2
[16] = tested on: Candida albicans; test: Antifungal activity against 48 hrs cultures of 10^7 cells/ml Candida albicans ATCC 90028 biofilms by XTT reduction method; assay type: functional; how it was run: as §2
[17] = tested on: Candida albicans; test: Antifungal activity against 48 hrs cultures of 10^7 cells/ml Candida albicans BF-1 biofilms by XTT reduction method; assay type: functional; how it was run: as §2
[18] = tested on: Candida albicans; test: Antifungal activity against 24 hrs cultures of 10^7 cells/ml biofilm-derived Candida albicans ATCC 90028 planktonic cells hrs by XTT reduction method; assay type: functional
How it was run: (§5)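 Biofilms grown from 1 × 10^7 cells/ml (YNB + 100 mM glucose, 1.5 h adherence, 37°C, 75 rpm) for 24 or 48 h, washed, scraped and moved to wells of serially double-diluted drugs. Incubated with drug 24 or 48 h, then XTT–menadione read at 490 nm. MIC50 = 50% reduction versus drug-free control.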

[19] = tested on: Candida albicans; test: Antifungal activity against 24 hrs cultures of 10^7 cells/ml biofilm-derived Candida albicans BF-1 planktonic cells hrs by XTT reduction method; assay type: functional
How it was run: (§6)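 Biofilms grown 24 or 48 h from 1 × 10^7 cells/ml were washed, scraped and transferred into plates of twofold serially diluted drugs. They were incubated 24 or 48 h. MIC was read by XTT reduction (3 h at 37°C in the dark, A490 minus blank) as 50% reduction vs drug-free control.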

[20] = tested on: Candida albicans; test: Antifungal activity against 48 hrs cultures of 10^7 cells/ml biofilm-derived Candida albicans ATCC 90028 planktonic cells hrs by XTT reduction method; assay type: functional; how it was run: as §6
[21] = tested on: Candida albicans; test: Antifungal activity against 48 hrs cultures of 10^7 cells/ml biofilm-derived Candida albicans BF-1 planktonic cells hrs by XTT reduction method; assay type: functional; how it was run: as §5
[22] = tested on: Candida albicans; test: Antifungal activity against 10^3 cells/ml Candida albicans ATCC 90028 by NCCLS method; assay type: functional; how it was run: as §3
[23] = tested on: Candida albicans; test: Antifungal activity against 10^3 cells/ml wild-type Candida albicans BF-1 by NCCLS method; assay type: functional; how it was run: as §3
[24] = tested on: Candida albicans; test: Antifungal activity against 10^5 cells/ml Candida albicans ATCC 90028 by EUCAST method; assay type: functional
How it was run: (§7)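 EUCAST AFST planktonic broth microdilution: RPMI 1640 plus 2% glucose, inoculum 0.5 × 10^5 to 2.5 × 10^5 cells/ml, twofold drug dilutions. Performed on three different occasions.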

[25] = tested on: Candida albicans; test: Antifungal activity against 10^5 cells/ml wild-type Candida albicans BF-1 by EUCAST method; assay type: functional; how it was run: as §7
[26] = tested on: Candida albicans; test: Antifungal activity against 48 hrs cultures of 10^8 cells/ml Candida albicans ATCC 90028 biofilms by XTT reduction assay; conditions: ATCC 90028, 48 h
[27] = tested on: Candida albicans; test: Antifungal activity against 48 hrs cultures of 10^8 cells/ml wild-type Candida albicans BF-1 biofilms by XTT reduction assay; conditions: BF-1, 48 h
[28] = tested on: Candida albicans; test: Antifungal activity against 48 hrs cultures of 10^7 cells/ml Candida albicans ATCC 90028 biofilms by XTT reduction assay; assay type: functional; how it was run: as §2
[29] = tested on: Candida albicans; test: Antifungal activity against 48 hrs cultures of 10^7 cells/ml wild-type Candida albicans BF-1 biofilms by XTT reduction assay; assay type: functional; how it was run: as §2
[30] = tested on: Candida albicans; test: Ratio of MIC for 10^8 cells/ml wild-type Candida albicans BF-1 to MIC for 10^7 cells/ml wild-type Candida albicans BF-1 grown as planktonic cells; assay type: functional; how it was run: as §1

CC[C@H](C)C[C@H](C)CCCCCCCCC(=O)N[C@H]1C[C@@H](O)[C@@H](NCCN)NC(=O)[C@@H]2[C@@H](O)CCN2C(=O)[C@H]([C@H](O)CCN)NC(=O)[C@H]([C@H](O)[C@@H](O)c2ccc(O)cc2)NC(=O)[C@@H]2C[C@@H](O)CN2C(=O)[C@H]([C@@H](C)O)NC1=O [CASPOFUNGIN]
MIC [1]: 0.2 µg/mL (≈ 0.183 µM) | MIC [2]: 0.2 µg/mL (≈ 0.183 µM) | MIC [3]: 0.2 µg/mL (≈ 0.183 µM) | MIC [4]: 0.4 µg/mL (≈ 0.366 µM) | MIC ([5]; ATCC 90028, 24 h): 100 µg/mL (≈ 91.5 µM) | MIC ([6]; BF-1, 24 h): > 100 µg/mL | MIC [7]: 0.2 µg/mL (≈ 0.183 µM) | MIC [8]: 0.2 µg/mL (≈ 0.183 µM) | MIC [9]: > 100 µg/mL | MIC ([10]; ATCC 90028, 24 h): 0.2 µg/mL (≈ 0.183 µM) | MIC ([11]; BF-1, 24 h): 0.4 µg/mL (≈ 0.366 µM) | MIC ([12]; ATCC 90028, 48 h): 0.4 µg/mL (≈ 0.366 µM) | MIC ([13]; BF-1, 48 h): 0.4 µg/mL (≈ 0.366 µM) | MIC ([14]; ATCC 90028, 24 h): 100 µg/mL (≈ 91.5 µM) | MIC ([15]; BF-1, 24 h): > 100 µg/mL | MIC ([16]; ATCC 90028, 48 h): 100 µg/mL (≈ 91.5 µM) | MIC ([17]; BF-1, 48 h): > 100 µg/mL | MIC ([18]; ATCC 90028, 24 h): 0.2 µg/mL (≈ 0.183 µM) | MIC ([19]; BF-1, 24 h): 0.4 µg/mL (≈ 0.366 µM) | MIC ([20]; ATCC 90028, 48 h): 0.4 µg/mL (≈ 0.366 µM) | MIC ([21]; BF-1, 48 h): 0.2 µg/mL (≈ 0.183 µM) | MIC [22]: 0.2 µg/mL (≈ 0.183 µM) | MIC [23]: 0.2 µg/mL (≈ 0.183 µM) | MIC [24]: 0.2 µg/mL (≈ 0.183 µM) | MIC [25]: 0.2 µg/mL (≈ 0.183 µM) | MIC [26]: 100 µg/mL (≈ 91.5 µM) | MIC [27]: > 100 µg/mL

NYSTATIN
MIC [1]: 2 µg/mL | MIC [2]: 2 µg/mL | MIC [3]: 8 µg/mL | MIC [4]: 16 µg/mL | MIC [5]: 16 µg/mL | MIC [6]: 32 µg/mL | MIC [28]: 16 µg/mL | MIC [29]: 32 µg/mL | MIC [10]: 2 µg/mL | MIC [11]: 4 µg/mL | MIC [12]: 8 µg/mL | MIC [13]: 16 µg/mL | MIC [14]: 16 µg/mL | MIC [15]: 32 µg/mL | MIC [16]: 16 µg/mL | MIC [17]: 32 µg/mL | MIC [18]: 2 µg/mL | MIC [19]: 4 µg/mL | MIC [20]: 8 µg/mL | MIC [21]: 16 µg/mL | Ratio [30]: 8 | MIC [22]: 1 µg/mL | MIC [23]: 2 µg/mL | MIC [24]: 1 µg/mL | MIC [25]: 2 µg/mL

Nc1nc(=O)[nH]cc1F [FLUCYTOSINE]
MIC [1]: 6.5 µg/mL (≈ 50.4 µM) | MIC [2]: 6.5 µg/mL (≈ 50.4 µM) | MIC [3]: > 420 µg/mL | MIC [4]: > 420 µg/mL | MIC ([5]; ATCC 90028, 24 h): > 420 µg/mL | MIC ([6]; BF-1, 24 h): > 420 µg/mL | MIC [7]: 0.8 µg/mL (≈ 6.2 µM) | MIC [8]: > 420 µg/mL | MIC [9]: > 420 µg/mL | MIC ([10]; ATCC 90028, 24 h): > 420 µg/mL | MIC ([11]; BF-1, 24 h): > 420 µg/mL | MIC ([12]; ATCC 90028, 48 h): > 420 µg/mL | MIC ([13]; BF-1, 48 h): > 420 µg/mL | MIC ([14]; ATCC 90028, 24 h): > 420 µg/mL | MIC ([15]; BF-1, 24 h): > 420 µg/mL | MIC ([16]; ATCC 90028, 48 h): > 420 µg/mL | MIC ([17]; BF-1, 48 h): > 420 µg/mL | MIC ([18]; ATCC 90028, 24 h): > 420 µg/mL | MIC ([19]; BF-1, 24 h): > 420 µg/mL | MIC ([20]; ATCC 90028, 48 h): > 420 µg/mL | MIC ([21]; BF-1, 48 h): > 420 µg/mL | Ratio [30]: >1000 | MIC [22]: 0.8 µg/mL (≈ 6.2 µM) | MIC [23]: 0.8 µg/mL (≈ 6.2 µM) | MIC [24]: 0.8 µg/mL (≈ 6.2 µM) | MIC [25]: 0.8 µg/mL (≈ 6.2 µM) | MIC [26]: > 420 µg/mL | MIC [27]: > 420 µg/mL
